{"source": "paper PMC6366617", "about": "(Science (New York, N.Y.), 2019)", "molecules": {"B1": {"name": "APP 9mer peptide (APP695 residues 204-212) (peptide, UniProt P05067-4 204-212, looked up)", "peptide": "DDSDVWWGG"}, "B2": {"name": "sushi 1 domain of GABABR1a (Fc-tag enzymatically removed) (domain or fragment)", "chain": "TSEGCQIIHPPWEGGIRYRGLTRDQVKAINFLPVDYEIEYVCRGEREVVGPKVRKCLANGSWTDMDTPSRCVR"}, "B3": {"name": "sushi 1 peptide: sushi 1 domain of GABABR1a, recombinant (protein)", "chain": "B2 chain", "modifications": "left off: Fc, end not stated, kept"}, "B4": {"name": "APP 17mer peptide (APP695 204-220AA) (peptide, UniProt P05067-4 204-220, looked up)", "peptide": "DDSDVWWGGADTDYADG"}, "B5": {"name": "sAPLP1: soluble APP-like protein 1, lacks a conserved ExD (protein)", "chain": "SLAGGSPGAAEAPGSAQVAGLCGRLTLHRDLRTGRWEPDPQRSRRCLRDPQRVLEYCRQMYPELQIARVEQATQAIPMERWCGGSRSGSCAHPHHQVVPFRCLPGEFVSEALLVPEGCRFLHQERMDQCESSTRRHQEAQEACSSQGLILHGSGMLLPCGSDRFRGVEYVCCPPPGTPDPSGTAVGDPSTRSWPPGSRVEGAEDEEEEESFPQPVDDYFVEPPQAEEEEETVPPPSSHTLAVVGKVTPTPRPTDGVDIYFGMPGEISEHEGFLRAKMDLEERRMRQINEVMREWAMADNQSKNLPKADRQALNEHFQSILQTLEEQVSGERQRLVETHATRVIALINDQRRAALEGFLAALQADPPQAERVLLALRRYLRAEQKEQRHTLRHYQHVAAVDPEKAQQMRFQVHTHLQVIEERVNQSLGLLDQNPHLAQELRPQIQELLHSEHLGPSELEAPAPGGSSEDKGGLQPPDSKDDTPMTLPKGSTEQDAASPEKEKMNPLEQYERKVNASVPRGFPFHSSEIQRDELAPAGTGVSRE", "modifications": "left off: Fc, end not stated, kept"}}, "key": {"[1]": {"test_system": "cultured hippocampal mouse neurons (presynaptic strength)", "test": "FM1-43 presynaptic vesicle recycling in cultured hippocampal neurons", "type": "cell-based", "procedure,_shortened": "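Cultured mouse hippocampal neurons were loaded and unloaded with FM1–43 by a combined stimulation paradigm, before and after test protein (Fc tag enzymatically removed; dose series, 1 μM top). Presynaptic strength S = ΔF at individual boutons × density of FM+ boutons per image area. Antagonist arms were run with or without GABABR antagonist, normalized to control. N is independent experiments. Means ± SEM, one-way ANOVA with Tukey post hoc.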"}, "[2]": {"test_system": "Schaffer collateral synapses, acute hippocampal slices", "design": "species or system mouse", "settings": "for paired-pulse ratio (PPR): 1 μM protein, first 2 stimuli at 20, 50 and 100 Hz", "procedure,_shortened": "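Acute mouse hippocampal slices were pre-incubated 90 min with or without 1 μM test protein (Fc tag removed), with or without 10 μM CGP54626. fEPSPs were recorded in CA1 stratum radiatum on Schaffer collateral stimulation. Input/output: 0.1 Hz, 30–150 μA. Bursts at 20, 50 and 100 Hz were normalized to the first response peak. PPR used the first two pulses. n is slices. Means ± SEM.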"}, "[3]": {"test_system": "cultured mouse hippocampal neurons (mEPSCs)", "test": "mEPSC recording in cultured hippocampal neurons", "type": "cell-based", "settings": "for reduction of mEPSC frequency: P < 0.001, 12-17 DIV; for effect on mEPSC frequency: acute application, Fc-tag enzymatically removed (ExD-AcD, sAPPαΔExD; n=17-20, N=3)"}, "[4]": {"test_system": "cultured mouse hippocampal neurons (mIPSCs)", "test": "mIPSC recording in cultured hippocampal neurons", "type": "cell-based", "settings": "for reduction of mIPSC frequency: acute, P < 0.001", "procedure,_shortened": "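Mouse hippocampal neurons in culture (12–17 DIV) were recorded for miniature currents, and mIPSCs were separated from mEPSCs by their decay kinetics. Frequency was compared between baseline and acute application of 250 nM test protein, or of 30 μM baclofen as GABABR agonist reference. n is cells.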"}, "[5]": {"test_system": "neurons lacking APP; App/Aplp1 dKO cultures (mEPSCs)", "test": "mEPSC recording in neurons lacking APP / App/Aplp1 dKO cultures", "type": "cell-based, mouse"}, "[6]": {"test_system": "neurons lacking APP; App/Aplp1 dKO cultures (mIPSCs)", "test": "mIPSC recording in neurons lacking APP / App/Aplp1 dKO cultures", "type": "cell-based, mouse"}, "[7]": {"biological_target": "sushi 1 domain of GABABR1a (Homo sapiens, UniProt Q9UBS5)", "test": "Isothermal titration calorimetry", "type": "binding", "settings": "ITC", "procedure,_shortened": "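Isothermal titration calorimetry was run between purified test protein and purified GABABR1a sushi 1 domain. Fc tags were enzymatically removed from both. The dissociation constant (KD) was derived from the titration.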"}, "[8]": {"test_system": "GABABR2", "test": "Cell-surface binding assay, GABABR2-expressing HEK293T cells", "settings": "immunostaining, confocal, pDisplay vector, n=24"}, "[9]": {"test_system": "GABABR1b", "test": "Cell-surface binding assay, GABABR1b-expressing HEK293T cells", "settings": "immunostaining, confocal, pDisplay vector, n=24", "procedure,_shortened": "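Fc-tagged test protein, affinity-purified from transfected HEK293T supernatants, was applied to HEK293T cells displaying the receptor ectodomain at the surface (pDisplay). Fc alone served as control. Bound protein was detected by immunostaining, imaged by confocal microscopy and quantified per cell. n is total cells from 3–4 independent experiments. Means ± SEM, two-way ANOVA with Bonferroni post hoc.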"}, "[10]": {"test_system": "App KO mice", "settings": "cited from earlier work"}, "[11]": {"test_system": "synaptic transmission and plasticity", "settings": "ref [16]–[19]; cited from earlier work"}, "[12]": {"test_system": "GABABR1a sushi 1", "test": "Biolayer interferometry, sAPPα binding to immobilized sushi peptides", "settings": "sAPPα Fc-tag enzymatically removed; immobilized Fc-tagged sushi peptides"}, "[13]": {"biological_target": "B2", "test": "ITC"}, "[14]": {"biological_target": "sAPPα (Fc-tag enzymatically removed) (UniProt P05067-4 18-612)", "test": "ITC"}, "[15]": {"test_system": "sAPPα-Fc binding to GABABR1a-expressing HEK293T cells", "test": "Competition of sAPPα-Fc binding to GABABR1a-expressing HEK293T cells", "settings": "increasing concentrations of untagged sushi 1 peptide, excess; n=24-31"}, "[16]": {"settings": "30 μM baclofen, App/Aplp1 dKO vs WT cultures"}, "[17]": {"settings": "1 μM sAPPα, 90 min pre-incubation, 0.1 Hz, 30-150 μA"}}, "data": [{"molecule": "C[C@H](NC[C@H](O)CP(=O)(O)CC1CCCCC1)c1ccc(Cl)c(Cl)c1", "note": "[CGP54626, reference compound]", "values": [{"measurement": "effect of CGP54626 on sAPPα-induced decrease of presynaptic strength", "setting": "[1]; CGP54626 10μM, N=8", "result": "occluded"}, {"measurement": "effect of CGP54626 on sAPPα-mediated decrease in i/o slope", "setting": "[2]; CGP54626 10 μM, preincubation of slices", "result": "abolished the sAPPα-mediated decrease in the slope of the i/o curve"}]}, {"molecule": "C[C@H](NC[C@H](O)CP(=O)(O)Cc1ccccc1)c1ccc(Cl)c(Cl)c1", "note": "[CGP55845, reference compound]", "values": [{"measurement": "effect of CGP55845 pretreatment on APP 17mer reduction of mEPSC frequency", "setting": "[3]; CGP55845 5μM, 17mer 250 nM, n=16, N=3 (without CGP n=14, N=3)", "result": "blocks this effect"}, {"measurement": "effect of CGP55845 pretreatment on sAPPα effect on mIPSC frequency", "setting": "[4]; CGP55845 5 μM, pretreatment", "result": "blocked by pretreatment"}]}, {"molecule": "NCC(CC(=O)O)c1ccc(Cl)cc1", "note": "(stereo not drawn) [baclofen, reference compound]", "values": [{"measurement": "effect on mEPSC frequency in App/Aplp1 dKO cultures", "setting": "[5]; [16]", "result": "similarly reduced mEPSC and mIPSC frequency"}, {"measurement": "reduction of mEPSC frequency", "setting": "[3]; 30 μM baclofen, acute, n=14 cells", "result": "63 ± 5", "unit": "%"}, {"measurement": "effect on mIPSC frequency in App/Aplp1 dKO cultures", "setting": "[6]; [16]", "result": "similarly reduced mEPSC and mIPSC frequency"}, {"measurement": "reduction of mIPSC frequency", "setting": "[4]; 30 μM baclofen, n=14 cells", "result": "62 ± 5", "unit": "%"}]}, {"molecule": "residues 211–220: peptide of APP695 residues 211–220 (GGADTDYADG)", "values": [{"measurement": "binding affinity to sushi 1 (in words)", "setting": "[7]; for ExD-AcD Fc-tag enzymatically removed", "result": "failed to bind sushi 1"}]}, {"molecule": "sAPPα-Fc: recombinant sAPPα with C-terminal Fc-tag from transfected HEK293T supernatants", "values": [{"measurement": "binding to GABABR2-expressing cells", "setting": "[8]", "result": "not to GABABR1b-, or GABABR2-, expressing cells"}, {"measurement": "binding to GABABR1b-expressing cells", "setting": "[9]", "result": "not to GABABR1b-"}]}, {"molecule": "sAPPα: soluble APP ectodomain released by α-secretase; purified recombinant protein", "values": [{"measurement": "reduction of total presynaptic strength (S = ΔF × D)", "setting": "[1]; 1 μM sAPPα, FM1-43 loading/unloading, n=8 experiments, P < 0.001", "result": "57 ± 7", "unit": "%"}, {"measurement": "total presynaptic strength (S = ΔF × D), dose dependence", "setting": "[1]; FM1-43 loading/unloading, sAPPα Fc-tag enzymatically removed, N=5-8", "result": "decreased the total presynaptic strength"}, {"measurement": "rescue of spine density defects", "setting": "[10]; ref [20]", "result": "sufficient to rescue synaptic defects in App KO mice, including defects in spine density"}, {"measurement": "rescue of LTP defects", "setting": "[10]; ref [21], [22]", "result": "sufficient to rescue synaptic defects in App KO mice"}, {"measurement": "rescue of spatial learning defects", "setting": "[10]; ref [21]", "result": "sufficient to rescue synaptic defects in App KO mice"}, {"measurement": "effect on mEPSC frequency in neurons lacking APP", "setting": "[5]; sAPPα, neurons lacking APP", "result": "still reduced mEPSC and mIPSC frequency"}, {"measurement": "effect on mEPSC frequency at 25 nM", "setting": "[3]; 25nM sAPPα", "result": "already apparent at 25nM"}, {"measurement": "effect on mEPSC amplitude", "setting": "[3]; 250 nM sAPPα (Fc-tag removed), acute", "result": "without affecting mEPSC amplitude"}, {"measurement": "reduction of mEPSC frequency", "setting": "[3]; 250 nM sAPPα (Fc-tag removed), acute, n=13 cells", "result": "39 ± 5", "unit": "%"}, {"measurement": "Kd", "setting": "[7]; read-out: dissociation constant (KD) for sAPPα-sushi 1, purified proteins, Fc-tag enzymatically removed from both", "result": 431, "unit": "nM"}, {"measurement": "effect on mIPSC frequency in neurons lacking APP", "setting": "[6]; sAPPα, neurons lacking APP", "result": "still reduced mEPSC and mIPSC frequency"}, {"measurement": "effect on LTP", "setting": "[11]", "result": "an enhancement of LTP"}, {"measurement": "effect on synaptic activity", "setting": "[11]", "result": "a reduction in synaptic activity"}, {"measurement": "binding of sAPPα to sushi 1 (biolayer interferometry)", "setting": "[12]", "result": "sushi 1 peptide was sufficient for binding sAPPα"}, {"measurement": "reduction of mIPSC frequency", "setting": "[4]; 250 nM sAPPα, n=13 cells", "result": "44 ± 5", "unit": "%"}, {"measurement": "reduction in mIPSC amplitude", "setting": "[4]; sAPPα, acute (250 nM)", "result": 14, "unit": "%"}, {"measurement": "paired-pulse ratio (PPR)", "setting": "[2]", "result": "increased PPR for each frequency"}, {"measurement": "decrease of slope of the input/output (i/o) curve", "setting": "[2]; [17]", "result": 23, "unit": "%"}, {"measurement": "fEPSP amplitude", "setting": "[2]; [17]", "result": "reduced fEPSP amplitude"}]}, {"molecule": "sAPPαΔExD: sAPPα with deletion of the ExD", "values": [{"measurement": "decrease of total presynaptic strength with ExD deletion", "setting": "[1]; sAPPαΔExD 1 μM, FM1-43", "result": "not observed"}, {"measurement": "effect on mEPSC frequency", "setting": "[3]", "result": "had no effect"}, {"measurement": "effect on mIPSC frequency", "setting": "[4]; acute application", "result": "not sAPPαΔExD, reduced mIPSC frequency"}, {"measurement": "paired-pulse ratio (PPR)", "setting": "[2]", "result": "abolished the sAPPα-mediated effect"}, {"measurement": "effect on the i/o curve with ExD deletion", "setting": "[2]; sAPPαΔExD 1 μM", "result": "abolished the sAPPα-mediated effect on the i/o curve"}]}, {"molecule": "sAPPβ: soluble APP ectodomain released by β-secretase", "values": [{"measurement": "effect on mEPSC frequency", "setting": "[3]", "result": "similarly reduced mEPSC frequency"}]}, {"molecule": "B1", "values": [{"measurement": "Kd", "setting": "[13]", "result": 2300, "unit": "nM"}]}, {"molecule": "B2", "values": [{"measurement": "Kd", "setting": "[14]", "result": 431, "unit": "nM"}]}, {"molecule": "B3", "values": [{"measurement": "blocking of sAPPα-Fc binding to GABABR1a-expressing cells", "setting": "[15]", "result": "blocked binding of sAPPα-Fc to GABABR1a-expressing cells"}]}, {"molecule": "B4", "values": [{"measurement": "Kd", "setting": "[13]", "result": 810, "unit": "nM"}]}, {"molecule": "B5", "values": [{"measurement": "effect on mEPSC frequency", "setting": "[3]", "result": "did not reduce mEPSC frequency"}, {"measurement": "reduction in mIPSC frequency by sAPLP1", "setting": "[4]; sAPLP1, acute, n=17 cells, P < 0.05", "result": "17 ± 9", "unit": "%"}]}]}
